Measurements published in ChEMBL document CHEMBL1153852, “Steroidal lactones as inhibitors of 17beta-hydroxysteroid dehydrogenase type 5: chemical synthesis, enzyme inhibitory activity, and assessment of estrogenic and androgenic activities” (Eur J Med Chem, 2009).
Calls of active or inactive are those of the source. No cut-off for these calls is given here.

What was measured:
[1] = target: T1, 17-beta-hydroxysteroid dehydrogenase type 2 (Homo sapiens) (UniProt P37059); assay: Inhibition of human 17beta-HSD2 expressed in HEK293 cells assessed as enzyme-mediated transformation of [14C]-testosterone in to [14C]-4-androstene-3,17-dione at 0.1 uM; assay type: cell-based
T1 sequence (whole entry): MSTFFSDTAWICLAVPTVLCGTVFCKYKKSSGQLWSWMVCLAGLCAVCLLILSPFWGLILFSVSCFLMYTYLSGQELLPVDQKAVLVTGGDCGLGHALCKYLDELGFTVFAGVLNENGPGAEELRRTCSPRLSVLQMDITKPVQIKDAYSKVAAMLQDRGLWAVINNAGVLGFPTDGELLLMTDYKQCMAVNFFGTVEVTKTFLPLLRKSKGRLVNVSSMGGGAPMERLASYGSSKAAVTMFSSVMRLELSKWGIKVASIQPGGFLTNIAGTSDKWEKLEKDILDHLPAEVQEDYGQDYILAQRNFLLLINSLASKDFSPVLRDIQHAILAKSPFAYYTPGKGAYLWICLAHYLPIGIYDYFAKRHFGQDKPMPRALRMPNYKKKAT

[2] = target: T1, 17-beta-hydroxysteroid dehydrogenase type 2 (Homo sapiens); assay: Inhibition of human 17beta-HSD2 expressed in HEK293 cells assessed as enzyme-mediated transformation of [14C]-testosterone in to [14C]-4-androstene-3,17-dione at 1 uM; assay type: cell-based
[3] = target: T2, Androgen receptor (Rattus norvegicus) (UniProt P15207); assay: Binding affinity to rat ventral prostate androgen receptor at 10 uM; assay type: tissue-based; details: Prostate gland
T2 sequence (whole entry): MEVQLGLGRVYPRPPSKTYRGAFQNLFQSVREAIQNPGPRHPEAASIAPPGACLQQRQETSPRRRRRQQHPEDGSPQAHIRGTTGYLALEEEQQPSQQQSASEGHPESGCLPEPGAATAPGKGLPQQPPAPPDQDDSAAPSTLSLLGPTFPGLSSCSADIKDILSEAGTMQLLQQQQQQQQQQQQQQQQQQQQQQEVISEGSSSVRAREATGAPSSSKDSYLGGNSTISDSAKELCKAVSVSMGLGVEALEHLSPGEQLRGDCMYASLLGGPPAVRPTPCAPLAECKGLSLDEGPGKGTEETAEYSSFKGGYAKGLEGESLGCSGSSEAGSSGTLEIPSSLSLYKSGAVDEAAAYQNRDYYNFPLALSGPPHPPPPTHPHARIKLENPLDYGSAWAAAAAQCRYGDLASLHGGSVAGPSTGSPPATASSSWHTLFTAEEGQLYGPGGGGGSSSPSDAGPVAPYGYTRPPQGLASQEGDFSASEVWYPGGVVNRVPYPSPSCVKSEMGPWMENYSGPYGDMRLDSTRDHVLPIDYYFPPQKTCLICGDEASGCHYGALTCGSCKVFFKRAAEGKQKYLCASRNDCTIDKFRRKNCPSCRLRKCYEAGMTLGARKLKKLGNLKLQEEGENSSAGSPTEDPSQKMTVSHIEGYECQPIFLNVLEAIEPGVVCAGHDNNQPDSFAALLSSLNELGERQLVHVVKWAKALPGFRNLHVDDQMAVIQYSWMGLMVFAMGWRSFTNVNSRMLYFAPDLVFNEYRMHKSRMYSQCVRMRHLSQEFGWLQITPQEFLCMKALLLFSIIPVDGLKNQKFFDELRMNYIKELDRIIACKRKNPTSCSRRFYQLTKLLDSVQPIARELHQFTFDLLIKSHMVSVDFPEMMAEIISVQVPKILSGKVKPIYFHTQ

[4] = target: T3, Glucocorticoid receptor (Rattus norvegicus) (UniProt P06536); assay: Binding affinity to rat liver glucocorticoid receptor at 0.1 uM
T3 sequence (whole entry): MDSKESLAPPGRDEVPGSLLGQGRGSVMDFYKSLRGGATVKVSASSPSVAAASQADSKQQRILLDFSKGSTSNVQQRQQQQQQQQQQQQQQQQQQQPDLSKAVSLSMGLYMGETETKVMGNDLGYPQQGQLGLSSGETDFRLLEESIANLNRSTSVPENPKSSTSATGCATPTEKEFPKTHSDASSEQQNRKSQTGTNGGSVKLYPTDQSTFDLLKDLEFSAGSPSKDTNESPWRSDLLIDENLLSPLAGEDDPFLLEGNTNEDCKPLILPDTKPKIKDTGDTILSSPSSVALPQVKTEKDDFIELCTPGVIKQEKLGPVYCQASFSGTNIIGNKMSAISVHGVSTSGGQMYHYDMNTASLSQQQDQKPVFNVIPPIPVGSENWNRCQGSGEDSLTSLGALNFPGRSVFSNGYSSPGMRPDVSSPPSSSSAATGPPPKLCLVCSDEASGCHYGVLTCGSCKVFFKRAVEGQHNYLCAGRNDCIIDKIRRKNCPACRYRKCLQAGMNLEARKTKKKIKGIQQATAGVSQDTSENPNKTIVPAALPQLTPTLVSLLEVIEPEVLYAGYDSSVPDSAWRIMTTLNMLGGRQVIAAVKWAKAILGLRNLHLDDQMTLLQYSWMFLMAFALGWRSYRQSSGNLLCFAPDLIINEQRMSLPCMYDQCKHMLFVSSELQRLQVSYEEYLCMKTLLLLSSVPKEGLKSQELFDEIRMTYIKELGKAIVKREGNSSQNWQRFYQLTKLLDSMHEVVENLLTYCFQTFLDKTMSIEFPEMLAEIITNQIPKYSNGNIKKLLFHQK
In short: (§1)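 Rat liver glucocorticoid receptor competitive binding, reported as % binding. Bound and free steroid are separated by dextran-coated charcoal adsorption instead of protamine sulfate precipitation.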

[5] = target: T4, 17-beta-hydroxysteroid dehydrogenase type 3 (Homo sapiens) (UniProt P37058); assay: Inhibition of human 17beta-HSD3 expressed in HEK293 cells assessed as enzyme-mediated transformation of [14C]-4-androstene-3,17-dione in to [14C]-testosterone at 0.1 uM; assay type: cell-based
T4 sequence (whole entry): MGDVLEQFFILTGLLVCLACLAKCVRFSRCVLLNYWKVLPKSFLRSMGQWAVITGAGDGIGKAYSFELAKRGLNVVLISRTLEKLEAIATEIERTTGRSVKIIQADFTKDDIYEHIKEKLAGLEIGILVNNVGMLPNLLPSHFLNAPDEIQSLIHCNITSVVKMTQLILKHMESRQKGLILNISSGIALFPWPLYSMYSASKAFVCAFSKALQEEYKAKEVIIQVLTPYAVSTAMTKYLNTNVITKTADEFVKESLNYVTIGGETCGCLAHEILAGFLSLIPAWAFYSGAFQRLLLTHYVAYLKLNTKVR

[6] = target: T2, Androgen receptor (Rattus norvegicus); assay: Binding affinity to rat ventral prostate androgen receptor at 1 uM; assay type: tissue-based; details: Prostate gland
[7] = target: T3, Glucocorticoid receptor (Rattus norvegicus); assay: Binding affinity to rat liver glucocorticoid receptor at 1 uM; in short: as §1

SMILES	Activity [1]	Activity [2]	Activity [3] [%]	Activity [4] [%]	inhibition [5] [%]	Activity [6] [%]	Activity [7] [%]
CC1(C)CC[C@@]2(CC[C@H]3[C@@H]4CCc5cc(O)ccc5[C@H]4CC[C@@]32C)OC1=O	inactive	inactive	6	0	–	–	–
CC1(C)CC[C@@]2(CC[C@H]3[C@@H]4CCc5ccccc5[C@H]4CC[C@@]32C)OC1=O	–	–	–	–	25	0	0
